Measurements as given in publication PMC10938640 (Chemistry & biodiversity, 2023).
Entries after “also recorded” stand apart in the source; their conditions may differ.

Experiments:
[1] = Differential Nuclear Staining; assay type: cell-based, human; conditions: human, MCF-10A mammary epithelial cells
[2] = tested on: MDA-MB-231 triple-negative breast cancer cell line; assay: Differential Nuclear Staining; assay type: cell-based, human
[3] = tested on: CEM acute lymphoblastic leukemia cell line; assay: Differential Nuclear Staining; assay type: cell-based, human
Procedure, shortened: (§1)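 Cells grown in RPMI-1640 with 10% heat-inactivated FBS and penicillin/streptomycin at 37 °C, 5% CO2, then seeded at 10,000/well and left overnight. Test compound given at […] for 48 h, with untreated, 1% v/v DMSO and 1 mM H2O2 controls, at least three technical replicates. Hoechst plus PI (1 μg/mL final) added for the last 2 h. Wells imaged at 4X, live/dead percentages scored, and CC50 derived by linear interpolation.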

[4] = tested on: Jurkat acute T cell leukemia cell line; assay: Differential Nuclear Staining; assay type: cell-based, human; conditions: 48 h exposure, DNS assay
Procedure, shortened: as §1

[5] = tested on: Jurkat cells; assay: Cell cycle distribution analysis, NIM-DAPI; assay type: cell-based, human; conditions: 72 h
[6] = Solubility in the cytotoxicity experiment; assay type: physicochemical; conditions: could not be examined at concentrations higher than 1 μM; crystals formed
[7] = tested on: MCF-10A mammary epithelial cell line; assay: Differential Nuclear Staining; assay type: cell-based, human; conditions: MCF-10A, 72 h exposure, DNS assay
[8] = tested on: Jurkat cells; assay: Reactive oxygen species; assay type: cell-based, human; conditions: 18 h, CC50 (4.36 μM) and 2x CC50 (8.72 μM) of 6h, H2O2 positive control, vs DMSO
[9] = tested on: Jurkat cells; assay: Annexin V-FITC/PI apoptosis assay; assay type: cell-based, human; conditions: 24 h, CC50 (4.36 μM) and 2x CC50 (8.72 μM), vs vehicle control
[10] = tested on: Jurkat cells; assay: Mitochondrial depolarization assay, MitoProbe JC-1; assay type: cell-based, human; conditions: 5 h; for Cells with depolarized mitochondria: solvent 20.9%
[11] = 6h at CC25 (2.18 μM) and CC50 (4.36 μM), vs DMSO
[12] = MDA-MB-231, 72 h exposure, DNS assay

Compound	CC50 at 72 h [1] [µM]	CC50 ([2]; Homo sapiens, MDA-MB-231, 72 h) [µM]	CC50 ([3]; Homo sapiens, 48 h) [µM]	CC50 ([4]; Homo sapiens, 48 h) [µM]	other results
O=C1Nc2ccccc2C1=Cc1cn(-c2ccccc2)nc1-c1cc2ccccc2oc1=O [Compound 6f, 3-((3-(2-Oxo-2H-chromen-3-yl)-1-phenyl-1H-pyrazol-4-yl)methylene)indolin-2-one]	> 20	> 20	> 20	> 20	
COc1cc([C@@H]2c3cc4c(cc3[C@@H](O[C@@H]3O[C@@H]5CO[C@@H](C)O[C@H]5[C@H](O)[C@H]3O)[C@H]3COC(=O)[C@H]23)OCO4)cc(OC)c1O [etoposide, reference compound]					DNA fragmentation (sub G0/G1) [5, 11]: moderate but significant increase in DNA fragmentation (sub G0/G1); S hyperdiploid phase subpopulation ([5]; control): significant arrest in the S hyperdiploid phase
O=C1Nc2ccccc2C1=Cc1cn(-c2ccccc2)nc1-c1ccc([N+](=O)[O-])cc1 [Compound 6c, 3-((3-(4-Nitrophenyl)-1-phenyl-1H-pyrazol-4-yl)methylene)indolin-2-one]	> 20	> 20	> 20	> 20	
COc1ccc(-c2nn(-c3ccccc3)cc2C=C2C(=O)Nc3ccccc32)cc1 [Compound 6d, 3-((3-(4-Methoxyphenyl)-1-phenyl-1H-pyrazol-4-yl)methylene)indolin-2-one]	> 1	> 1	> 1	> 1	Solubility (result in words) [6]: poor solubility
O=C1Nc2ccccc2C1=Cc1cn(-c2ccccc2)nc1-c1ccccc1 [Compound 6a]					CC50 [7]: > 1 µM; CC50 [2, 12]: > 1 µM; CC50 ([3]; CEM, 48 h exposure, DNS assay): > 1 µM; CC50 [4]: > 1 µM; Solubility (result in words) [6]: poor solubility
COc1ccc(-c2nn(-c3ccccc3)cc2C=C2C(=O)Nc3ccc(C)cc32)cc1 [Compound 6i, 3-((3-(4-methoxyphenyl)-1-phenyl-1H-pyrazol-4-yl)methylene)-5-methylindolin-2-one]	9.37 ± 0.42	> 20	> 20	> 20	
OO [Compound H2O2, H2O2, reference compound]					ROS overproduction/accumulation [8]: displayed the highest amount of accumulated ROS; DNA fragmentation (sub G0/G1) [5, 11]: moderate but significant increase in DNA fragmentation (sub G0/G1)
O=C1Nc2ccccc2C1=Cc1cn(-c2ccccc2)nc1-c1ccc(Cl)cc1 [Compound 6e, 3-((3-(4-Chlorophenyl)-1-phenyl-1H-pyrazol-4-yl)methylene)indolin-2-one]	> 20	> 20	> 20	> 20	
Cc1ccc(-c2nn(-c3ccccc3)cc2C=C2C(=O)Nc3ccc(C)cc32)cc1 [Compound 6h, 5-methyl-3-((3-(1-phenyl)-3-(p-tolyl)-1H-pyrazol-4-yl)methylene)indolin-2-one]					CC50 [7]: 14.8 ± 1.48 µM; CC50 [2, 12]: > 20 µM; CC50 ([3]; CEM, 48 h exposure, DNS assay): 7.14 ± 0.92 µM; CC50 [4]: 4.36 ± 0.2 µM; Phosphatidylserine (PS) externalization / apoptosis [9]: induces a significant amount of PS externalization in a dose-response trend; also recorded: induced significant PS externalization; ROS overproduction/accumulation [8]: does not activate ROS overproduction and/or accumulation; also recorded: does not cause ROS accumulation; Mitochondrial depolarization (result in words) ([10]; CC50 and 2x CC50): does not cause mitochondrial depolarization; also recorded: No significant increase in cells with depolarized mitochondria; Cells with depolarized mitochondria ([10]; at 2x CC50, untreated 13.2%): 18.7%; Cells with depolarized mitochondria ([10]; at CC50, untreated 13.2%): 18.3%; DNA fragmentation (sub G0/G1) [5, 11]: moderate but significant increase in DNA fragmentation (sub G0/G1); also recorded: significant increase in DNA fragmentation (sub G0/G1; A); G0/G1 phase subpopulation [5, 11]: significant cell cycle arrest was seen in the G0/G1 subpopulation; also recorded: cell cycle arrest in the G0/G1 diploid phase; G2/M (tetraploid) phase subpopulation [5, 11]: small but also significant reduction in the G2/M (tetraploid) phase; also recorded: significant decrease in G2/M
Cc1ccc2c(c1)C(=Cc1cn(-c3ccccc3)nc1-c1ccc(Cl)cc1)C(=O)N2 [Compound 6j, 3-((3-(4-chlorophenyl)-1-phenyl-1H-pyrazol-4-yl)methylene)-5-methylindolin-2-one]	8.59 ± 0.31	> 20	7.66 ± 0.19		
Cc1ccc2c(c1)C(=Cc1cn(-c3ccccc3)nc1-c1cc3ccccc3oc1=O)C(=O)N2 [Compound 6k, 5-methyl-3-((3-(2-oxo-2H-chromen-3-yl)-1-phenyl-1H-pyrazol-4-yl)methylene)indolin-2-one]	> 20	> 20	> 20	> 20	
Cc1ccc(-c2nn(-c3ccccc3)cc2C=C2C(=O)Nc3ccccc32)cc1 [Compound 6b, 3-((1-Phenyl-3-(p-tolyl)-1H-pyrazol-4-yl)methylene)indolin-2-one]	> 1	> 1	> 1	> 1	Solubility (result in words) [6]: poor solubility
Cc1ccc2c(c1)C(=Cc1cn(-c3ccccc3)nc1-c1ccccc1)C(=O)N2 [Compound 6g, 3-((1,3-diphenyl-1H-pyrazol-4-yl)methylene)-5-methylindolin-2-one]	13 ± 0.49	> 20	> 20	> 20	
